From ChEMBL document CHEMBL4118114 (Bioorg Med Chem, 2018)
Starred links: 1 amine or outer side, 2 acyl side, 3 side chain; linkers in the order of their positions; H or OH if unused. Positions of bridges follow the written chain, without caps; N, C: chain ends. Non-standard residues stand in square brackets, D forms with d. Residues, ends and D or L forms follow the SMILES beside them. oXylylene = c1ccc(C[*:2])c(C[*:1])c1; X1 = O=C(CCC[*:2])[*:1]; Mpa = O=C(O)CCS

Key:
Oxytocin receptor [1] = biological target: T1, Oxytocin receptor (Homo sapiens, UniProt P30559); assay: Antagonist activity at human mammary gland oxytocin receptor expressed in CHO cells assessed as inhibition of agonist-induced intracellular calcium flux preincubated for 20 mins followed by oxytocin addition measured for 5 mins by Fluo-4-AM dye based FLIPR assay; format: functional, cell-based
T1 sequence (P30559 whole entry): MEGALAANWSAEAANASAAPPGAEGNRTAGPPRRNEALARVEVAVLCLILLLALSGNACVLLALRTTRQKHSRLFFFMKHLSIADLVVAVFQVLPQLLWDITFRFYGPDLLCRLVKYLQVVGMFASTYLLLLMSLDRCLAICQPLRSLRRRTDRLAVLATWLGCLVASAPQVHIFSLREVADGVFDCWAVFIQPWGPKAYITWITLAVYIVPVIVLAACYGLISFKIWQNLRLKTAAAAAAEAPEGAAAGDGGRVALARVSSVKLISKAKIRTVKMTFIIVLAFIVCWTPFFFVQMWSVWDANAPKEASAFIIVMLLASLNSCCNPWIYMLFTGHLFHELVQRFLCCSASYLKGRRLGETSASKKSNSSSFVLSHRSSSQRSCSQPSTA
Summary of the method: (§1)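 CHO cells stably expressing the relevant human receptor, plated 24 h, loaded 60 min with 2 µM Fluo-4-AM and read on FLIPR. […] IC50 came from a variable-slope single-site competition fit of normalized fluorescence. At least 3 runs in duplicate.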

Oxytocin receptor [2] = biological target: T1, Oxytocin receptor; assay: Displacement of [3H]OT from human mammary gland oxytocin receptor expressed in HEK293 cell membrane after 1 hr by scintillation counting method; format: cell membranes
Summary of the method: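 Membranes from a stable HEK clone expressing human OTR cloned from mammary gland RNA. Filtration binding with 1 nM final [3H]OT in 50 mM Tris, 5 mM MgCl2, 0.1% BSA, pH 7.4, for 1 h at room temperature. GF/C filters, washed 5 times ice-cold. Ki by Cheng-Prusoff. Three experiments in duplicate.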

Vasopressin V1a receptor [3] = biological target: T2, Vasopressin V1a receptor (Homo sapiens, UniProt P37288); assay: Displacement of [3H]AVP from human liver vasopressin V1a receptor expressed in HEK293 cell membrane after 1 hr by scintillation counting method; format: cell membranes
Summary of the method: (§2)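 Membranes from transiently transfected HEK293 cells. Receptors were cloned from human liver (V1a) or kidney (V2) RNA. SPA assay with yttrium silicate beads in 50 mM Tris, 120 mM NaCl, 5 mM KCl, 2 mM CaCl2, 10 mM MgCl2. 4 nM [3H]AVP added, compound in 2% DMSO, 1 h at room temperature. Ki by Cheng-Prusoff. Three experiments in duplicate.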

Vasopressin V1a receptor [4] = biological target: T2, Vasopressin V1a receptor; assay: Agonist activity at human liver vasopressin V1a receptor expressed in CHO cells assessed as increase in intracellular calcium flux measured for 5 mins by Fluo-4-AM dye based FLIPR assay; format: functional, cell-based
Summary of the method: (§3)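 Stably transfected CHO lines, one human receptor each, grown in F-12K with 10% FBS, geneticin 200 µg/mL, 37 °C, 10% CO2. Plated 50,000 cells/well for 24 h, then loaded 60 min with 2 µM Fluo-4-AM. Compound dilution series added on FLIPR and calcium signal recorded 5 min for agonist activity. Each compound tested at least 3 times in duplicate.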

Vasopressin V1b receptor [5] = biological target: T3, Vasopressin V1b receptor (Homo sapiens, UniProt P47901); assay: Antagonist activity at human vasopressin V1b receptor expressed in CHO cells assessed as inhibition of agonist-induced intracellular calcium flux preincubated for 20 mins followed by AVP addition measured for 5 mins by Fluo-4-AM dye based FLIPR assay; format: functional, cell-based; summary of the method: as §1
T3 sequence (P47901 whole entry): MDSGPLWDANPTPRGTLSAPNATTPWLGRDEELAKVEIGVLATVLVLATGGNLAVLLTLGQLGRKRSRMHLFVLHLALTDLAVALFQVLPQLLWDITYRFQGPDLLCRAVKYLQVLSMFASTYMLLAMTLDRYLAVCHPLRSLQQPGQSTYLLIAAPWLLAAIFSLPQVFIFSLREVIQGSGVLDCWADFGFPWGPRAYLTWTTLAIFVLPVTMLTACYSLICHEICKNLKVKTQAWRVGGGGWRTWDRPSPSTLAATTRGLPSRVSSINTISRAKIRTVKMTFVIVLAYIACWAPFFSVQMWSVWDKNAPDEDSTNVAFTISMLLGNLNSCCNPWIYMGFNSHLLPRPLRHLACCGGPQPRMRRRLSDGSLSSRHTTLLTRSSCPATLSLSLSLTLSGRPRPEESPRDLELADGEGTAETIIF

Vasopressin V1b receptor [6] = biological target: T3, Vasopressin V1b receptor; assay: Displacement of [3H]AVP from human vasopressin V1b receptor expressed in HEK293 cell membrane after 1 hr by scintillation counting method; format: cell membranes
Vasopressin V1b receptor [7] = biological target: T3, Vasopressin V1b receptor; assay: Agonist activity at human vasopressin V1b receptor expressed in CHO cells assessed as increase in intracellular calcium flux measured for 5 mins by Fluo-4-AM dye based FLIPR assay; format: functional, cell-based
Vasopressin V1a receptor [8] = biological target: T2, Vasopressin V1a receptor; assay: Antagonist activity at human liver vasopressin V1a receptor expressed in CHO cells assessed as inhibition of agonist-induced intracellular calcium flux preincubated for 20 mins followed by AVP addition measured for 5 mins by Fluo-4-AM dye based FLIPR assay; format: functional, cell-based; summary of the method: as §1
Oxytocin receptor [9] = biological target: T1, Oxytocin receptor; assay: (§4) Agonist activity at human mammary gland oxytocin receptor expressed in CHO cells assessed as increase in intracellular calcium flux measured for 5 mins by Fluo-4-AM dye based FLIPR assay; format: functional, cell-based; summary of the method: as §3
[10] = biological target: T4, Oxytocin receptor (Homo sapiens) (UniProt P30559); assay: as §4; format: functional, cell-based; summary of the method: as §3
T4 sequence (whole entry): T1 sequence (P30559 whole entry)

[11] = Thermal stability of the compound at 50 degC at 0.5 mg/ml after 10 days by LC-MS analysis; format: physicochemical; details: 240 h
Summary of the method: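 Peptides dissolved in water at 0.5 mg/mL and held at 50 °C. After 10 days, aliquots were analysed by direct-injection LC-MS. Remaining peptide was expressed as a percentage of the corresponding peak before heating.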

[12] = Half life in Sherman rat plasma; format: ADME, cell-free
Homo sapiens [13] = species: Homo sapiens; assay: Selectivity index, ratio of IC50 for human liver vasopressin V1a receptor to IC50 for human mammary gland oxytocin receptor
Homo sapiens [14] = species: Homo sapiens; assay: Selectivity index, ratio of Ki for human mammary gland oxytocin receptor to Ki for human liver vasopressin V1a receptor
Summary of the method: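 Ratio of binding Ki from the radioligand displacement assays, calculated as the OTR binding value divided by the V1a value.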

Homo sapiens [15] = species: Homo sapiens; assay: Selectivity index, ratio of Ki for human liver vasopressin V1a receptor to Ki for human mammary gland oxytocin receptor
Summary of the method: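 Ratio of binding Ki from the radioligand displacement assays, calculated as the strongest AVP receptor subtype binding value divided by the OTR value.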

Homo sapiens [16] = species: Homo sapiens; assay: Selectivity index, ratio of IC50 for human mammary gland oxytocin receptor to IC50 for human liver vasopressin V1a receptor
Vasopressin V2 receptor [17] = biological target: T5, Vasopressin V2 receptor (Homo sapiens, UniProt P30518); assay: Agonist activity at human kidney vasopressin V2 receptor expressed in CHO cells assessed as increase in intracellular calcium flux measured for 5 mins by Fluo-4-AM dye based FLIPR assay; format: functional, cell-based; summary of the method: as §3
Vasopressin V2 receptor [18] = biological target: T5, Vasopressin V2 receptor; assay: Antagonist activity at human kidney vasopressin V2 receptor expressed in CHO cells assessed as inhibition of agonist-induced intracellular calcium flux preincubated for 20 mins followed by AVP addition measured for 5 mins by Fluo-4-AM dye based FLIPR assay; format: functional, cell-based
Summary of the method: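 CHO cells stably expressing the relevant human receptor, plated 24 h, loaded 60 min with 2 µM Fluo-4-AM and read on FLIPR. IC50 came from a variable-slope single-site competition fit of normalized fluorescence. At least 3 runs in duplicate.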

Vasopressin V2 receptor [19] = biological target: T5, Vasopressin V2 receptor; assay: Displacement of [3H]AVP from human kidney vasopressin V2 receptor expressed in HEK293 cell membrane after 1 hr by scintillation counting method; format: cell membranes; summary of the method: as §2

T2 sequence (P37288 whole entry): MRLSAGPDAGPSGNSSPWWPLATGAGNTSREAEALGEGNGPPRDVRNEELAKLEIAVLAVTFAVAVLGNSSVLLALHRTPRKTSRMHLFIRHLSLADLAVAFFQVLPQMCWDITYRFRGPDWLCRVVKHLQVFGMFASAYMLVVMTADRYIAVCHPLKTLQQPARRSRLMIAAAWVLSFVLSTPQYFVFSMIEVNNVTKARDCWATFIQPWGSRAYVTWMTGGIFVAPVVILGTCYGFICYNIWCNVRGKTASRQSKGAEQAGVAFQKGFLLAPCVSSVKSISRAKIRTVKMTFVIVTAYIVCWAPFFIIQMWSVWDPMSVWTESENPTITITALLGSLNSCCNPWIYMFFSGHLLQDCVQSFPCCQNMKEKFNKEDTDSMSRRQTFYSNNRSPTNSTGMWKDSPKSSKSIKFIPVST
T5 sequence (P30518 whole entry): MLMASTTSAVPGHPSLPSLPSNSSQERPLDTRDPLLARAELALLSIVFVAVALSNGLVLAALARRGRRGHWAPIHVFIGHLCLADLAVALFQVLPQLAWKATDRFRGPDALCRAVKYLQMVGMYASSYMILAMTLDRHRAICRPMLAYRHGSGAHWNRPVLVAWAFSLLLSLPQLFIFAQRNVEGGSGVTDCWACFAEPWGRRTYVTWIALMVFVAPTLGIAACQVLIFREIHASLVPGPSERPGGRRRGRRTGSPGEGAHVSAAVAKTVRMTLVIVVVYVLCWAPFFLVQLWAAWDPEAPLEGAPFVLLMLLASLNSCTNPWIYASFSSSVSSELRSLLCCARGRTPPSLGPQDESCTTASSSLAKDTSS

IC50 (Oxytocin receptor [1]; cho)	Ki (Oxytocin receptor [2])	Ki (Vasopressin V1a receptor [3])	EC50 (Vasopressin V1a receptor [4])	IC50 (Vasopressin V1b receptor [5])	Ki (Vasopressin V1b receptor [6])	EC50 (Vasopressin V1b receptor [7])	IC50 (Vasopressin V1a receptor [8])	EC50 (Oxytocin receptor [9])	%max [10]	Stability [11]	half-life [12]	Ratio IC50 (Homo sapiens [13])	Ratio Ki (Homo sapiens [14])	IC50 (Oxytocin receptor [1]; read-out: IC50)	Ratio Ki (Homo sapiens [15])	Ratio IC50 (Homo sapiens [16])	EC50 (Vasopressin V2 receptor [17])	IC50 (Vasopressin V2 receptor [18])	Ki (Vasopressin V2 receptor [19])	Structure (SMILES)
Not Active	220 nM	69 nM	> 20000 nM	Not Active	> 6000 nM	8300 nM	35 nM	–	–	–	–	–	–	–	–	–	–	–	–	CC[C@H](C)[C@@H]1NC(=O)[C@H](Cc2ccc(O)cc2)NC(=O)CCSCc2ccccc2CSC[C@@H](C(=O)N2CCC[C@H]2C(=O)N[C@@H](CC(C)C)C(=O)NCC(N)=O)NC(=O)[C@H](CC(N)=O)NC(=O)[C@H](CCC(N)=O)NC1=O
Not Active	50 nM	1680 nM	> 20000 nM	Not Active	> 6000 nM	2970 nM	4400 nM	34 nM	75%	Stable	–	–	–	–	–	–	–	–	–	CC[C@H](C)[C@@H]1NC(=O)[C@H](Cc2ccc(O)cc2)NC(=O)CCSCc2cccc(c2)CSC[C@@H](C(=O)N2CCC[C@H]2C(=O)N[C@@H](CC(C)C)C(=O)NCC(N)=O)NC(=O)[C@H](CC(N)=O)NC(=O)[C@H](CCC(N)=O)NC1=O
–	–	–	–	–	–	–	–	–	–	–	3 min	–	–	–	–	–	–	–	–	CC[C@H](C)[C@@H]1NC(=O)[C@H](Cc2ccc(O)cc2)NC(=O)[C@@H](N)CSSC[C@@H](C(=O)N2CCC[C@H]2C(=O)N[C@@H](CC(C)C)C(=O)NCC(N)=O)NC(=O)[C@H](CC(N)=O)NC(=O)[C@H](CCC(N)=O)NC1=O [OXYTOCIN]
–	–	–	–	–	–	–	–	–	45%	–	–	–	–	–	–	–	–	–	–	CC[C@H](C)[C@@H]1NC(=O)[C@H](Cc2ccc(OC)cc2)NC(=O)CCCSC[C@@H](C(=O)N2CCC[C@H]2C(=O)N[C@@H](CC(C)C)C(=O)NCC(N)=O)NC(=O)[C@H](CC(N)=O)NC(=O)[C@H](CCC(N)=O)NC1=O (Y(Me)IQNCPLG-NH2; linker N-5 via X1)
–	166 nM	30 nM	> 20000 nM	Not Active	> 6000 nM	9260 nM	14 nM	> 10000 nM	–	–	–	0.008	5.5	1720 nM	0.2	123	18900 nM	Not Active	> 6000 nM	CC[C@H](C)[C@@H]1NC(=O)[C@H](Cc2ccc(O)cc2)NC(=O)CCSCc2ccccc2CSC[C@@H](C(=O)N2CCC[C@H]2C(=O)N[C@@H](CCCNC(=N)N)C(=O)NCC(N)=O)NC(=O)[C@H](CC(N)=O)NC(=O)[C@H](CCC(N)=O)NC1=O ([Mpa]YIQNCPRG-NH2; linker 1-6 via oXylylene)
